Results taken from ChEMBL document CHEMBL3352233, “N-[6-(4-butanoyl-5-methyl-1H-pyrazol-1-yl)pyridazin-3-yl]-5-chloro-1-[2-(4-methylpiperazin-1-yl)-2-oxoethyl]-1H-indole-3-carboxamide (SAR216471), a novel intravenous and oral, reversible, and directly acting P2Y12 antagonist” (J Med Chem, 2014).
Calls of active or inactive are those of the source. The calls are words filed in the database; no cut-off is given here.

Columns and labels:
[1] = system: Salmonella typhimurium; experiment: Mutagenicity in Salmonella typhimurium by Ames II test in presence of liver S9 fraction; format: toxicity, organism-based; details: salmonella enterica subsp. enterica serovar typhimurium
[2] = system: Salmonella typhimurium; experiment: Mutagenicity in Salmonella typhimurium by Ames II test in absence of liver S9 fraction; format: toxicity, organism-based; details: salmonella enterica subsp. enterica serovar typhimurium
[3] = Permeability across human Caco2 cells; format: ADME, cell-based; details: for Papp: Caco-2, read-out: permeability
Method in brief: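 Permeation is measured across a Caco2 cell monolayer and reported in 10⁻⁷ cm·s⁻¹.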

[4] = biological target: P2Y purinoceptor 12 (Homo sapiens, UniProt Q9H244); experiment: Displacement of [33P]2MeS-ADP from P2Y12 receptor (unknown origin) transfected in CHO cells after 30 mins by scintillation counting analysis; format: cell-based
Method in brief: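 P2Y12-expressing CHO cells (35 × 10³/sample) in PBS with 1 mM EDTA and 0.2% BSA are exposed to compound for 30 min. [³³P]2-MeS-ADP (0.16 nM) is then added for 15 min at 20 °C, in triplicate. Filtration separates free from bound ligand, followed by scintillation counting. Nonspecific binding uses 1 mM unlabeled ADP. IC50 comes from a four-parameter logistic fit with asymptotes fixed at 0 and 100. n = 2.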

[5] = (§1) Metabolic stability in human liver microsomes assessed as compound metabolism after 20 mins incubation in presence of 1 mM NADPH; format: ADME; details: liver microsomes, read-out: Drug metabolism
Method in brief: (§2)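 Hepatic microsomal fractions are incubated with compound for 20 min with 1 mM NADPH. Result is reported as % metabolized, i.e. 100 minus % unchanged compound.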

[6] = system: Hepatocyte; experiment: Intrinsic metabolic clearance in human hepatocytes measured per 10^6 cells after 24 hrs; format: ADME, cell-based
Method in brief: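 Human hepatocytes incubated with compound for 24 h to measure in vitro metabolism. Clearance reported in mL·h⁻¹·(10⁶ hepatocytes)⁻¹.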

[7] = (§3) Metabolic stability in rat liver microsomes assessed as compound metabolism after 20 mins incubation in presence of 1 mM NADPH; format: ADME; details: liver microsomes, read-out: Drug metabolism; method in brief: as §2
[8] = system: Hepatocyte; experiment: Intrinsic metabolic clearance in human hepatocytes measured assessed as CYP3A4 contribution per 10^6 cells after 24 hrs; format: ADME, cell-based
[9] = Metabolic stability in mouse liver microsomes assessed as compound metabolism after 20 mins incubation in presence of 1 mM NADPH; format: ADME; details: read-out: Drug metabolism
Method in brief: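 Compound incubated with mouse hepatic microsomal fractions for 20 min with 1 mM NADPH. Read-out is % metabolism, meaning 100 minus % unchanged compound.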

[10] = Solubility in water at pH 4.9; format: physicochemical
[11] = system: Rattus norvegicus; experiment: Ex vivo inhibition of platelet aggregation in Sprague-Dawley rat at 10 mg/kg, po after 2 hrs; format: functional; details: Rattus norvegicus, Sprague-Dawley, po, 2 h
Method in brief: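 Male Sprague−Dawley rats (250−300 g), 6 per batch, are dosed by stomach tube at 10 mL/kg of a 1 mg/mL solution in 5% glucose water containing 5% Cremophor and 3% glycofurol. At 2 h, aortic blood is drawn into 3.8% citrate (1:9) under pentobarbital. PRP is prepared at 300g for 5 min. ADP aggregation is read as the 6-min absorbance AUC and expressed as % inhibition.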

[12] = Solubility in water at final pH; format: physicochemical
[13] = system: Rattus norvegicus; experiment: Ex vivo inhibition of platelet aggregation in Sprague-Dawley rat at 10 mg/kg, po after 6 hrs; format: functional; details: for inhibition in vivo at 10 mg/kg: Rattus norvegicus, Sprague-Dawley, po, 6 h
Method in brief: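 Time-course study in Sprague−Dawley rats after a 10 mg/kg oral dose in glucose/Cremophor/glycofurol vehicle. Aortic citrated blood is sampled at intervals over the hours after dosing. PRP is prepared at 300g for 5 min. ADP-induced aggregation is measured as the 6-min absorbance AUC and reported as % inhibition.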

[14] = system: Rattus norvegicus; experiment: Ex vivo inhibition of platelet aggregation in po dosed Sprague-Dawley rat after 2 hrs; format: functional
Method in brief: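 Oral gavage in male Sprague−Dawley rats (250−300 g, 6 per batch), vehicle 5% glucose water with 5% Cremophor and 3% glycofurol. Blood is collected 2 h after dosing from the abdominal aorta into 3.8% citrate under pentobarbital. PRP is prepared at 300g for 5 min. ADP-induced aggregation is quantified as the 6-min absorbance AUC, given as % inhibition.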

[15] = system: Liver microsome; experiment: as §1; format: ADME; details: microsomes, 20 min; method in brief: as §2
[16] = system: Liver microsome; experiment: as §3; format: ADME; details: microsomes, 20 min; method in brief: as §2

P2Y purinoceptor 12, sequence (Q9H244 whole entry): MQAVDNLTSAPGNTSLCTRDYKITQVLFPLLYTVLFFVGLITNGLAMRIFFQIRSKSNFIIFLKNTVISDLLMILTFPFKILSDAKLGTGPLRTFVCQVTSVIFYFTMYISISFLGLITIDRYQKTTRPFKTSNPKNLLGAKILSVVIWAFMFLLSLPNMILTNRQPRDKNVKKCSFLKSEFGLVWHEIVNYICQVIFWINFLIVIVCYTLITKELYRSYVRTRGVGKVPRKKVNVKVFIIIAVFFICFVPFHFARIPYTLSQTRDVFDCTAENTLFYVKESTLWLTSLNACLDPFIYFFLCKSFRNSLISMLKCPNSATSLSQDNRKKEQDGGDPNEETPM

Row | SMILES | Activity [1] | Activity [2] | Papp [3] | IC50 [4] | metabolised at 20 min [5] | metabolised at 20 min [7] | other results
1 | CCCC(=O)c1cnn(-c2ccc(N)c(C#N)c2)c1C | Non-toxic | Non-toxic |  |  |  |  | 
2 | CCCC(=O)c1cnn(-c2cnc(N)cn2)c1C | Non-toxic | Non-toxic |  |  |  |  | 
3 | CCCC(=O)c1cnn(-c2ccc(NC(=O)c3cn(CC(=O)N4CCN(C)CC4)c4ccc(Cl)cc34)c(C#N)c2)c1C |  |  | 3.3 ×10⁻⁶ cm/s | 48 nM | 61% | 18% | CLH [6]: 0.143 mL/h; Activity [8]: 67%; metabolised at 20 min [9]: 8%
4 | CCCC(=O)c1cnn(-c2ccc(NC(=O)c3cn(CC(=O)N4CCN(C)CC4)c4ccc(C)cc34)cc2)c1C.Cl |  |  | 4 ×10⁻⁶ cm/s | 31 nM | 39% | 41% | solubility [10]: 760 µg/mL; inhibition in vivo at 10 mg/kg [11]: 33%
5 | CCCC(=O)c1cnn(C2CCN(N)CC2)c1C | Non-toxic | Non-toxic |  |  |  |  | 
6 | CCCC(=O)c1cnn(-c2ccc(NC(=O)c3cn(CC(=O)N(C)C)c4cc(C)c(C)cc34)cc2)c1C |  |  | 18.6 ×10⁻⁶ cm/s | 31 nM | 59% | 64% | solubility [12]: < 10 µg/mL
7 | CCCC(=O)c1cnn(-c2ccc(N)c(C(N)=O)c2)c1C | Non-toxic | Non-toxic |  |  |  |  | 
8 | CCCC(=O)c1cnn(-c2ccc(O)cc2)c1C | Non-toxic | Non-toxic |  |  |  |  | 
9 | CCCC(=O)c1cnn(-c2ccc(NC(=O)c3cn(CC(=O)N4CCN5CCN(C)C(=O)C5C4)c4ccc(Cl)cc34)cc2)c1C (single isomer, unassigned; 103) |  |  |  |  |  |  | inhibition [13]: inactive
10 | CCCC(=O)c1cnn(-c2ccc(NC(=O)c3cn(CC(=O)N4CCN(Cc5cc(C)on5)CC4)c4ccc(Cl)cc34)cc2)c1C |  |  | 0.6 ×10⁻⁶ cm/s | 11 nM | 87% | 31% | inhibition in vivo at 10 mg/kg [13]: 60%; inhibition in vivo at 10 mg/kg [11]: 72%
11 | CC(=O)Oc1cc2c(s1)CCN(C(C(=O)C1CC1)c1ccccc1F)C2 (configuration not stated) |  |  |  |  |  |  | ED50 [14]: 0.46 mg/kg
12 | CCCC(=O)c1cnn(-c2cnc(N)s2)c1C | Toxic | Non-toxic |  |  |  |  | 
13 | CCCC(=O)c1cnn([C@H]2CC[C@H](N)CC2)c1C |  | Non-toxic |  |  |  |  | 
14 | CCCC(=O)c1cnn(-c2ccc(NC(=O)c3cn(CC(=O)N4CCN5CCN(C)C(=O)C5C4)c4ccc(Cl)cc34)cc2)c1C (single isomer, unassigned; 104) |  |  |  | 12 nM |  |  | permeability ([3]; Caco-2): 28 ×10⁻⁷ cm/s; inhibition (INH) ([13]; 10 mg/kg): 61%; Drug metabolism [15]: 47%; Drug metabolism [16]: 7%
15 | CCCC(=O)c1cnn(-c2ccc(NC(=O)c3cn(CC(=O)N4CCN(CCOC)CC4)c4ccc(Cl)cc34)cc2)c1C |  |  | 4.3 ×10⁻⁶ cm/s | 15 nM | 47% | 11% | inhibition in vivo at 10 mg/kg [13]: 65%; inhibition in vivo at 10 mg/kg [11]: 68%
16 | CCCC(=O)c1cnn(-c2ccc(N)cn2)c1C | Toxic | Non-toxic |  |  |  |  | 
